In ChEMBL document CHEMBL1126114, “A novel orally active inhibitor of IL-1 generation: synthesis and structure-activity relationships of 3-(4-hydroxy-1-naphthalenyl)-2-propenoic acid derivatives” (J Med Chem, 1992):
Several values for one entry are separate records, joined by “and”; a condition that tells them apart may be missing. Equal entries are not always repeated.

Experiments:
Format in all cases: functional
Homo sapiens = species: Homo sapiens; test: In vitro inhibitory activity against IL-1 generation by using human monocyte
How it was run: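 Healthy-donor peripheral mononuclear cells, adhered 1.5 h in RPMI 1640 with 10% heat-inactivated autologous serum. Adherent monocytes then stimulated with LPS 1 μg/mL for 16–18 h in 1% autologous serum with 0.1% ethanol, ± drug. Extra- plus intracellular IL-1 read by LAF assay against a recombinant human IL-1β curve. IC50 by least squares; mean of ≥2 experiments.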

Rattus norvegicus [1] = test: In vivo percent inhibition of IL-1 generation in rat CMC-LPS air pouch model at 100 uM concentration (local administration)
How it was run: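 Rat air pouch: 10 mL air s.c. into the dorsum, 2% CMC-Na in saline 24 h later, then LPS 5 ng 24 h after CMC. Compound given locally in 5% EtOH-RPMI with 30% autologous serum, 100 μM final in exudate, at 30 min before and just before LPS. Exudate IL-1 (extra- plus intracellular) read by LAF at 4 h. n=5; % inhibition ± SEM.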

Rattus norvegicus [2] = species: Rattus norvegicus; test: In vitro inhibitory activity against IL-1 generation by using rat exudated macrophages
How it was run: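 Fisher rat peritoneal exudate cells collected 4 days after i.p. 2.5% glycogen. Cells adhered 1.5 h at 37 °C in 1% normal rat serum. Adherent macrophages stimulated with LPS 1 ng/mL for 4 h ± compound. Intracellular IL-1 read by LAF assay against a recombinant human IL-1α curve. IC50 by least squares; mean of duplicates.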

Rattus norvegicus [3] = test: Compound was evaluated in vivo for the percent inhibition of IL-1 generation in rat CMC-LPS air pouch model at 200 mg/Kg concentration (oral administration)
How it was run: (§1)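 Rat CMC-LPS air pouch: air s.c., 2% CMC-Na 24 h later, LPS 5 ng 24 h after that. Compound given orally in 0.5% methyl cellulose 2 h before LPS. Exudate collected at 4 h; IL-1 (extra- plus intracellular) read by LAF assay against a recombinant human IL-1α curve.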

Rattus norvegicus [4] = test: Compound was evaluated in vivo for the percent inhibition of IL-1 generation in rat CMC-LPS air pouch model at 50 mg/Kg concentration (oral administration); how it was run: as §1

| SMILES | IC50 (Homo sapiens) [nM] | IC50 (Rattus norvegicus [2]) [nM] | Inhibition (Rattus norvegicus [1]) | inhibition in vivo at 200 mg/kg (Rattus norvegicus [3]) [%] | inhibition in vivo at 50 mg/kg (Rattus norvegicus [4]) [%] |
| --- | --- | --- | --- | --- | --- |
| CCCc1cccc2c(/C=C(\C)C(=O)O)cc(OC)c(O)c12 |  |  | 91% | 67 | < 25 |
| CCOc1cc(/C=C/C(=O)O)c2cccc(CC)c2c1O |  | 1400 | 75% |  |  |
| COc1cc(/C=C/C(=O)O)c2cccc(C)c2c1O | 2500 | < 1000 | <25% |  |  |
| CCCc1cccc2c(/C=C(\CC)C(=O)O)cc(OC)c(O)c12 | 3700 | < 1000 | 91% | 62 |  |
| CCCC/C(=C\C(=O)O)c1cc(OC)c(O)c2c(CC)cccc12 | 5800 | > 10000 | 52% |  |  |
| CCc1cccc2c(/C=C(/Cc3ccccc3)C(=O)O)cc(OC)c(O)c12 |  | 2100 |  |  | < 25 |
| COc1cc(/C=C(/C)C(=O)O)c2cccc(C(C)C)c2c1O | 2100 | 1400 | 87% and 79% |  | 29 |
| CC/C(=C\c1cc(OC)c(O)c2c(CC)cccc12)C(=O)O |  | 1400 | 72% | 41 |  |
| CCCc1cccc2c(/C=C(/C)C(=O)O)cc(OC)c(O)c12 |  |  | 87% and 86% |  | 33 |
| CCc1cccc2c(/C=C(\C)C(=O)O)cc(OC)c(O)c12 |  |  | 85% | 36 |  |
| CCc1cccc2c(/C(C)=C/C(=O)O)cc(OC)c(O)c12 |  | > 10000 | <25% |  |  |
| CCCCCOc1cc(/C=C/C(=O)O)c2cccc(CC)c2c1O | 5300 | 2500 | 33% |  |  |
| COc1cc(/C=C(\C)C(=O)O)c2cccc(C(C)C)c2c1O | < 1000 | 1000 | 70% | < 25 |  |
| COc1cc(/C=C/C(=O)O)c2cccc(C(C)C)c2c1O | 1400 | 1000 | 73% | < 25 |  |
| COc1cc(/C=C/C(=O)O)c2ccccc2c1O | 1900 | 1400 | <25% |  |  |
| CCc1cccc2c(/C=C(/C(=O)O)c3ccccc3)cc(OC)c(O)c12 |  | 2500 | 42% | < 25 |  |
| CCCc1cccc2c(/C=C(/CC)C(=O)O)cc(OC)c(O)c12 | < 1000 | < 1000 | 90% and 78% |  | 47 |
| CCc1cccc2c(/C=C(\Cc3cccs3)C(=O)O)cc(OC)c(O)c12 |  | 6500 | 44% |  |  |
| CCc1c(OC)c(O)c2ccccc2c1/C=C/C(=O)O | > 10000 | > 10000 | <25% |  |  |
| CCc1cccc2c(/C(C)=C\C(=O)O)cc(OC)c(O)c12 |  | > 10000 | <25% |  |  |
| CCc1cccc2c(/C=C/C(=O)O)cc(OC)c(O)c12 | 2400 | 1500 | 88% | < 25 |  |
| CC/C(=C/c1cc(OC)c(O)c2c(CC)cccc12)C(=O)O |  | 2100 | 90% and 71% |  | 43 |

More lines, main results first:

| IC50 (Homo sapiens) [nM] | IC50 (Rattus norvegicus [2]) [nM] | SMILES | Inhibition (Rattus norvegicus [1]) | inhibition in vivo at 200 mg/kg (Rattus norvegicus [3]) [%] | inhibition in vivo at 50 mg/kg (Rattus norvegicus [4]) [%] |
| --- | --- | --- | --- | --- | --- |
| 6700 | 1900 | CCc1cccc2c(/C=C/C(=O)O)cc(OCc3ccccc3)c(O)c12 | 39% |  |  |
|  | 2300 | CCc1cccc2c(/C=C(\Cc3ccccc3)C(=O)O)cc(OC)c(O)c12 | 79% | < 25 |  |
| > 10000 | 3500 | CCc1cccc2c(/C=C/C(=O)O)cc(OCCOC)c(O)c12 | 34% |  |  |
|  | 1600 | CCCc1cccc2c(/C=C(/Cc3ccccc3)C(=O)O)cc(OC)c(O)c12 | 91% | 51 |  |
| > 10000 |  | CCc1c(OC)c(O)c2c(CC)cccc2c1/C=C/C(=O)O | <25% |  |  |
|  | 6300 | COCCCc1cccc2c(/C=C/C(=O)O)cc(OC)c(O)c12 | <25% |  |  |
| 3900 | 4000 | CCc1ccc2c(O)c(OC)cc(/C=C/C(=O)O)c2c1 | <25% |  |  |
| 4000 | 4100 | CCc1ccc2c(/C=C/C(=O)O)cc(OC)c(O)c2c1 | <25% |  |  |
| 1800 | 5500 | CCc1cccc2c(O)c(OC)cc(/C=C/C(=O)O)c12 | 26% |  |  |
| 2300 | < 1000 | CCCc1cccc2c(/C=C/C(=O)O)cc(OC)c(O)c12 | 91% | 32 | < 25 |
